Blank lines part the entries; values can stand above or below the molecule they belong to. Active and inactive are the calls of the source. The calls are words filed in the database; no cut-off is given here. Peptide text beside a SMILES is read from it.
What was measured:
[1] = molecular target: Glucagon receptor (Rattus norvegicus) (UniProt P30082); assay: Relative binding by measuring competition for glucagon receptor between [125]glucagon and the compound.
Procedure, shortened: (§1)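 Incubation 10 min at 30 °C, then ice cooling and filtration on 0.45 μm cellulose acetate, gamma counting. Nonspecific binding taken with 1024 nM unlabeled peptide and subtracted. Read as % inhibition of specific binding. Triplicates, repeated twice.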

[2] = molecular target: T1, Adenylate cyclase (Rattus norvegicus) (UniProt D4A3N4+P26770+Q04400+P26769+Q03343+P40146+Q8CFM9+P21932); assay: Maximum stimulation of adenylate cyclase.; format: protein assay
[3] = molecular target: Glucagon receptor (Rattus norvegicus) (UniProt P30082); assay: (§2) Compound was evaluated for its ability to displace radiolabeled glucagon (inactive up to 100 uM); procedure, shortened: as §1
[4] = molecular target: T1, Adenylate cyclase (Rattus norvegicus); assay: Adenylate cyclase activity of the compound, expressed as effective concentration (inactive up to 100 uM); format: protein assay
Procedure, shortened: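 Adenylate cyclase in rat liver plasma membranes (35 μg protein), in 0.1 mL of 1 mM [α-32P]ATP, 5 mM MgCl2, […], 1 mM EDTA, 1 mM cAMP with [3H]cAMP tracer, 25 mM Tris pH 7.5, 0.4% BSA, plus a phosphocreatine/creatine phosphokinase regenerating system. [32P]cAMP isolated on Dowex and alumina columns.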

[5] = pA2 value, a dose-response plot was obtained by determining the response when the concentration of glucagon was varied while the concentration was kept same.
Glucagon receptor [6] = molecular target: T2, Glucagon receptor (Rattus norvegicus, UniProt P30082); assay: as §2
[7] = molecular target: Glucagon receptor (Rattus norvegicus) (UniProt P30082); assay: Relative binding was evaluated by measuring competition for glucagon receptor between [125I]glucagon and the compound.
[8] = molecular target: T1, Adenylate cyclase (Rattus norvegicus); assay: Relative potency was evaluated by measuring potency for conversion of [alpha-32P]ATP to cyclic 3',5'-AMP relative to glucagon; format: protein assay
[9] = molecular target: T1, Adenylate cyclase (Rattus norvegicus); assay: Adenylate cyclase stimulation; Inactive up to 100 uM.; format: protein assay
Adenylate cyclase [10] = assay: Adenylate cyclase activity of the compound, expressed as effective concentration; format: protein assay
Procedure, shortened: (§3)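 Rat liver plasma membranes (male Sprague–Dawley, 200–250 g; sucrose-gradient purified), 35 μg protein in 0.1 mL with 1 mM [α-32P]ATP, 5 mM MgCl2, GTP, 1 mM EDTA, 1 mM cAMP plus [3H]cAMP tracer, 25 mM Tris pH 7.5, 0.4% BSA, phosphocreatine/creatine kinase regeneration. Labeled cAMP isolated by sequential Dowex and alumina chromatography.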

Adenylate cyclase [11] = assay: Effective concentration required for 50% conversion of [alpha-32P]ATP to cyclic 3',5'-AMP.; format: protein assay; procedure, shortened: as §3
Glucagon receptor [12] = molecular target: T2, Glucagon receptor; assay: IC50 value was expressed for inhibition of [125]glucagon specific binding.; procedure, shortened: as §1
Glucagon receptor [13] = molecular target: T2, Glucagon receptor; assay: Compound was evaluated for its ability to displace radiolabeled glucagon; procedure, shortened: as §1
[14] = A dose-response plot was obtained by determining the response when the concentration of glucagon was varied while the concentration was kept same.
Glucagon receptor [15] = molecular target: T2, Glucagon receptor; assay: IC50 value was expressed as inhibition of [125]glucagon specific binding.; procedure, shortened: as §1
[16] = molecular target: T1, Adenylate cyclase (Rattus norvegicus); assay: Adenylate cyclase activity of the compound, evaluated for the percentage maximum stimulation; format: protein assay; procedure, shortened: as §3

T2 sequence (P30082 whole entry): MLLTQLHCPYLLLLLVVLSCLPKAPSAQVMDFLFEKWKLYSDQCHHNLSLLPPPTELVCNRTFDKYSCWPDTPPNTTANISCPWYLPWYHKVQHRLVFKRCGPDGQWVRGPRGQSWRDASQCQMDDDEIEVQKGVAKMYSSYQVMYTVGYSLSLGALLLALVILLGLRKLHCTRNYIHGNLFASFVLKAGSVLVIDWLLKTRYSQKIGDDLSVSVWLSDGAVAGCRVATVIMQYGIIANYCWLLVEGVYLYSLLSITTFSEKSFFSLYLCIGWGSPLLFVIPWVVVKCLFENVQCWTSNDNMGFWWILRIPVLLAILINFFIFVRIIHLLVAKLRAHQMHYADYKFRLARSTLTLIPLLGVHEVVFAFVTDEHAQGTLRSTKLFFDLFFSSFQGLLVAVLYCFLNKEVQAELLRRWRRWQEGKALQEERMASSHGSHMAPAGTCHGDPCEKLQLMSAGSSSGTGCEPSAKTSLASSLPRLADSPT
Sequence of Glucagon receptor (Rattus norvegicus) (P30082 whole entry): as above

Molecule: CSCC[C@H](NC(=O)[C@H](CC(C)C)NC(=O)[C@H](Cc1c[nH]c2ccccc12)NC(=O)[C@H](CCC(N)=O)NC(=O)[C@@H](NC(=O)[C@H](Cc1ccccc1)NC(=O)[C@H](CC(=O)O)NC(=O)[C@H](CCC(N)=O)NC(=O)[C@H](C)NC(=O)[C@H](CCCN=C(N)N)NC(=O)[C@H](CCCN=C(N)N)NC(=O)[C@H](CO)NC(=O)[C@H](CC(=O)O)NC(=O)[C@H](CC(C)C)NC(=O)[C@H](Cc1ccc(O)cc1)NC(=O)[C@H](CCCCN=C(N)N)NC(=O)[C@H](CO)NC(=O)[C@H](Cc1ccc(O)cc1)NC(=O)[C@H](CC(=O)O)NC(=O)[C@H](CO)NC(=O)[C@@H](NC(=O)[C@H](Cc1ccccc1)NC(=O)[C@@H](NC(=O)CNC(=O)[C@H](CCC(N)=O)NC(=O)[C@H](CO)NC(=O)[C@H](Cc1c[nH]cn1)Nc1c([N+](=O)[O-])cc([N+](=O)[O-])cc1[N+](=O)[O-])[C@@H](C)O)[C@@H](C)O)C(C)C)C(=O)N[C@@H](CC(N)=O)C(=O)N[C@H](C(=O)O)[C@@H](C)O
- pA2 [5]: 8.16
- IC50 (Glucagon receptor [6]): 15 nM

Molecule: GLUCAGON [listing 1 of 2 here]
- EC50 (Adenylate cyclase [10]): 5.9 nM
- EC50 (Adenylate cyclase [11]): 8 nM

Molecule: H-SQGTTSEYSKYLDSRRAQDFVQWLMNT-NH2
- pA2 [5]: 8.2
- IC50 (Glucagon receptor [13]): 48 nM

Molecule: H-HSQGTFTSDYS-NH2
- Relative binding [1]: 0%
- Max stimulation [2]: 0%
- IA [3]: Inactive up to 100 uM
- IA [4]: Inactive up to 100 uM

Molecule: CC(C)C[C@H](NC(=O)[C@H](Cc1ccc(O)cc1)NC(=O)[C@H](CCCCN)NC(=O)[C@H](CO)NC(=O)[C@H](Cc1ccc(O)cc1)NC(=O)[C@H](CC(=O)O)NC(=O)[C@H](CO)NC(=O)[C@@H](NC(=O)[C@H](Cc1ccccc1)NC(=O)[C@@H](NC(=O)CNC(=O)[C@H](CCC(N)=O)NC(=O)[C@H](CO)NC(=O)[C@@H](N)Cc1c[nH]cn1)[C@@H](C)O)[C@@H](C)O)C(=O)N[C@@H](CC(=O)O)C(=O)O
- Relative binding [1]: < 0.0001%
- Relative potency [8]: < 0.0001%

Molecule: Ac-FTSDYSKYLDSRRAQDFVQWLMNT-NH2
- pA2 [14]: 6.57
- IC50 (Glucagon receptor [15]): 31 nM

Molecule: CC(C)C[C@H](NC(=O)[C@H](Cc1ccc(O)cc1)NC(=O)[C@H](CCCCN)NC(=O)[C@H](CO)NC(=O)[C@H](Cc1ccc(O)cc1)NC(=O)[C@H](CC(=O)O)NC(=O)[C@H](CO)NC(=O)[C@@H](NC(=O)[C@H](Cc1ccccc1)NC(=O)[C@@H](NC(=O)CNC(=O)[C@H](CCC(N)=O)NC(=O)[C@H](CO)NC(=O)[C@@H](N)Cc1c[nH]cn1)[C@@H](C)O)[C@@H](C)O)C(=O)N[C@@H](CC(=O)O)C(=O)N[C@@H](CO)C(=O)N[C@@H](CCCN=C(N)N)C(=O)N[C@@H](CCCN=C(N)N)C(=O)N[C@@H](C)C(=O)N[C@@H](CCC(N)=O)C(=O)N[C@@H](CC(=O)O)C(=O)N[C@@H](Cc1ccccc1)C(=O)N[C@H](C(=O)N[C@@H](CCC(N)=O)C(=O)O)C(C)C
- Relative binding [1]: 0.0002%
- Relative potency [8]: 0.0002%

Molecule: Ac-FTSDYSKYL-NH2
- Relative binding [1]: 0%
- Max stimulation [2]: 0%
- IA [3]: Inactive up to 100 uM
- IA [9]: Inactive up to 100 uM

Molecule: CC(C)C[C@H](NC(=O)[C@H](Cc1ccc(O)cc1)NC(=O)[C@H](CCCCN)NC(=O)[C@H](CO)NC(=O)[C@H](Cc1ccc(O)cc1)NC(=O)[C@H](CC(=O)O)NC(=O)[C@H](CO)NC(=O)[C@@H](NC(=O)[C@H](Cc1ccccc1)NC(=O)[C@@H](NC(=O)CNC(=O)[C@H](CCC(N)=O)NC(=O)[C@H](CO)NC(=O)[C@@H](N)Cc1c[nH]cn1)[C@@H](C)O)[C@@H](C)O)C(=O)N[C@@H](CC(N)=O)C(=O)N[C@@H](CO)C(=O)N[C@@H](CCCN=C(N)N)C(=O)O
- Relative binding [1]: 0.0001%
- Relative potency [8]: 0.0001%

Molecule: GLUCAGON [listing 2 of 2 here]
- Max stimulation [16]: 100%
- Relative binding [1]: 100%

More lines, main results first:

- Relative binding [1]: 0%
- Max stimulation [2]: 0%
- IA [3]: Inactive up to 100 uM
- IA [4]: Inactive up to 100 uM
Molecule: H-TFTSDYSKYLDS-NH2

- Relative binding [7]: < 0.0001%
- Relative potency [8]: < 0.0001%
Molecule: H-HSQGTF-OH

- Relative binding [1]: 0%
- Max stimulation [2]: 0%
- IA [3]: Inactive up to 100 uM
- IA [9]: Inactive up to 100 uM
Molecule: H-YSKYLDSRRAQ-NH2

- IC50 (Glucagon receptor [12]): 781 nM
Molecule: CSCC[C@H](NC(=O)[C@H](CC(C)C)NC(=O)[C@H](Cc1c[nH]c2ccccc12)NC(=O)[C@H](CCC(N)=O)NC(=O)[C@@H](NC(=O)[C@H](Cc1ccccc1)NC(=O)[C@H](CC(=O)O)NC(=O)[C@H](CCC(N)=O)NC(=O)[C@H](C)NC(=O)[C@H](CCCN=C(N)N)NC(=O)[C@H](CCCN=C(N)N)NC(=O)[C@H](CO)NC(=O)[C@H](CC(=O)O)NC(=O)[C@H](CC(C)C)NC(=O)[C@H](Cc1ccc2ccccc2c1)NC(=O)[C@H](CCCCN)NC(=O)[C@H](CO)NC(=O)[C@H](Cc1ccc(O)cc1)NC(=O)CCCc1ccccc1)C(C)C)C(=O)N[C@@H](CC(N)=O)C(=O)N[C@H](C(N)=O)[C@@H](C)O (HELM PEPTIDE1{[O=C(CCCc1ccccc1)[*:2]].Y.S.K.[O=C([C@H](Cc1ccc2ccccc2c1)N[*:1])[*:2]].L.D.S.R.R.A.Q.D.F.V.Q.W.L.M.N.T.[am]}$$$$V2.0)
- pA2 [5]: 6.7

- Relative binding [1]: 0.19%
- Max stimulation [2]: 0%
- IA [9]: Inactive up to 100 uM
Molecule: CSCC[C@H](NC(=O)[C@H](CC(C)C)NC(=O)[C@H](Cc1c[nH]c2ccccc12)NC(=O)[C@H](CCC(N)=O)NC(=O)[C@@H](NC(=O)[C@H](Cc1ccccc1)NC(=O)[C@H](CC(=O)O)NC(=O)[C@H](CCC(N)=O)NC(=O)[C@H](C)NC(=O)[C@H](CCCN=C(N)N)NC(=O)[C@H](CCCN=C(N)N)NC(=O)[C@H](CO)NC(=O)[C@H](CC(=O)O)NC(=O)[C@H](CC(C)C)NC(=O)[C@H](Cc1ccc2ccccc2c1)NC(=O)[C@H](CCCCN)NC(=O)[C@H](CO)NC(=O)[C@H](Cc1ccc2ccccc2c1)NC(C)=O)C(C)C)C(=O)N[C@@H](CC(N)=O)C(=O)N[C@H](C(N)=O)[C@@H](C)O (HELM PEPTIDE1{[ac].[O=C([C@H](Cc1ccc2ccccc2c1)N[*:1])[*:2]].S.K.[O=C([C@H](Cc1ccc2ccccc2c1)N[*:1])[*:2]].L.D.S.R.R.A.Q.D.F.V.Q.W.L.M.N.T.[am]}$$$$V2.0)
- pA2 [14]: 6.87

- IC50 (Glucagon receptor [15]): 249 nM
Molecule: CSCC[C@H](NC(=O)[C@H](CC(C)C)NC(=O)[C@H](Cc1c[nH]c2ccccc12)NC(=O)[C@H](CCC(N)=O)NC(=O)[C@@H](NC(=O)[C@H](Cc1ccccc1)NC(=O)[C@H](CC(=O)O)NC(=O)[C@H](CCC(N)=O)NC(=O)[C@H](C)NC(=O)[C@H](CCCN=C(N)N)NC(=O)[C@H](CCCN=C(N)N)NC(=O)[C@H](CO)NC(=O)[C@H](CC(=O)O)NC(=O)[C@H](CC(C)C)NC(=O)[C@H](Cc1ccc(O)cc1)NC(=O)[C@H](CCCCN)NC(=O)[C@H](CO)NC(=O)[C@H](Cc1ccc(O)cc1)NC(=O)Cc1ccccc1)C(C)C)C(=O)N[C@@H](CC(N)=O)C(=O)N[C@H](C(N)=O)[C@@H](C)O (HELM PEPTIDE1{[O=C(Cc1ccccc1)[*:2]].Y.S.K.Y.L.D.S.R.R.A.Q.D.F.V.Q.W.L.M.N.T.[am]}$$$$V2.0)
- pA2 [14]: 7.37

- Relative binding [1]: 0%
- Max stimulation [2]: 0%
- IA [3]: Inactive up to 100 uM
- IA [9]: Inactive up to 100 uM
Molecule: H-DSRRAQDFVQWL-NH2

- IC50 (Glucagon receptor [13]): 3.75 nM
Molecule: CSCC[C@H](NC(=O)[C@H](CC(C)C)NC(=O)[C@H](Cc1c[nH]c2ccccc12)NC(=O)[C@H](CCC(N)=O)NC(=O)[C@@H](NC(=O)[C@H](Cc1ccccc1)NC(=O)[C@H](CC(=O)O)NC(=O)[C@H](CCC(N)=O)NC(=O)[C@H](C)NC(=O)[C@H](CCCN=C(N)N)NC(=O)[C@H](CCCN=C(N)N)NC(=O)[C@H](CO)NC(=O)[C@H](CC(=O)O)NC(=O)[C@H](CC(C)C)NC(=O)[C@H](Cc1ccc(O)cc1)NC(=O)[C@H](CCCCN)NC(=O)[C@H](CO)NC(=O)[C@H](Cc1ccc(O)cc1)NC(=O)[C@H](CCC(=O)O)NC(=O)[C@H](CO)NC(=O)[C@@H](NC(=O)[C@H](Cc1ccccc1)NC(=O)[C@@H](NC(=O)CNC(=O)[C@H](CCC(N)=O)NC(=O)[C@@H](N)CO)[C@@H](C)O)[C@@H](C)O)C(C)C)C(=O)N[C@@H](CC(N)=O)C(=O)N[C@H](C(N)=O)[C@@H](C)O
- pA2 [5]: 7.25
